Screening results: PubChem BioAssay, several laboratories
The list is not random: actives were taken first. Their share in the collection is about 2.5%.
NPY Y1 blocker – blocks the human neuropeptide Y Y1 receptor; P25929; HEK293-CNG Y1 cells, membrane potential fluorescence; NPY at EC95, then isoproterenol; inhibition, % at 3.6 µM; 200,000 compounds, 1% hits; AID 1040;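 active means inhibition above the campaign mean inhibition of all tested compounds plus 3 SD, cut at about 20% in these data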
Target sequence (P25929 whole entry, looked up): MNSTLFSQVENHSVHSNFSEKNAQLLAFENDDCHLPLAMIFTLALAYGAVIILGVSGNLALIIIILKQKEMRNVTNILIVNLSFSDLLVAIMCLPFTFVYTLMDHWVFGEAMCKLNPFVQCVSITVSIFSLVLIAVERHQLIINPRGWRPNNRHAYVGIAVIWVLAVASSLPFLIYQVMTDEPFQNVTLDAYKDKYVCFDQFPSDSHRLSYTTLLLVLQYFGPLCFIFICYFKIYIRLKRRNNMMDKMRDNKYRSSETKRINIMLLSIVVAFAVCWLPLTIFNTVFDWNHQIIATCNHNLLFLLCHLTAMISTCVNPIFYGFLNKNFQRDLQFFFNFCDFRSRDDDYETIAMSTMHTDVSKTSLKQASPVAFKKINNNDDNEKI
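Assay system: HEK293 Y1/CNG channel cell line; Doses: single compound dose of 3.6 µM, 0.4% DMSO; Timing: dye 3 h, compound 60 min room temperature, stimulation 45 min; Technique: Membrane-potential fluorescent dye readout; Measure: % inhibition of NPY effect.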
NPY-Y2 antag – blocks the human neuropeptide Y Y2 receptor. NPY-Y2 expressing cells, antagonist mode. inhibition, % at 2.7 µM. 140,000 compounds, 0.99% hits. AID 793; in the data active means inhibition above about 17%
NPY1 pot ag – human NPY-Y1 potentiation or agonism, primary screen; P25929; NPY-Y1 expressing cells, potentiator/agonist activation; activation, % at 3.6 µM; 220,000 compounds, 0.37% hits; AID 1304; in the data active means activation above about 33%, passing the limit was not always enough;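 further: cells stimulated with NPY at EC10 then isoproterenol at EC100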
NPY-Y2 PAM-ag – potentiators or agonists of human neuropeptide Y receptor Y2 | P49146 | cells expressing NPY-Y2, potentiator/agonist read-out | activation, % at 3.6 µM | 220,000 compounds, 0.45% hits | AID 1359; in the data active means activation above about 27%;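 further: cells stimulated with NPY near EC25 plus isoproterenol at EC100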
INS promoter inh – TRM-6 insulin promoter activity inhibition | 130,000 compounds, 0.9% hits | TRM-6 cells, insulin promoter-eGFP reporter, imaging; reporter expression induced with tamoxifen | AID 1273 | inhibition, % at 2 µM;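 active means inhibition above the mean plus 3 SD, with well images judged a real hit on visual review, cut at about 60% in these data, passing the limit was not always enough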
Ins promoter up – MIN6 insulin promoter up-regulation | z-score at 5 µM | 190,000 compounds, 0.3% hits | MIN6 insulin promoter-GFP reporter, high-content imaging; hits give high values;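 active means z-score above 3 at 5 µM with at least 500 cells counted in the well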
Large screens that a line does not name were inactive.

CC(=O)Nc1ccc(OCC(O)Cn2nc(C)c(Br)c2C)cc1 (configuration not stated)	none
Nc1nc(SCC(=O)Nc2ccc3c(c2)OCO3)n[nH]1	none (no result: NPY-Y2 antag, INS promoter inh)
Clc1ccc(COn2c(-c3ccccc3)nc3ccccc32)cc1	NPY Y1 blocker 53.6, NPY-Y2 antag 37.2 (no result: INS promoter inh)
Clc1ccc(COn2c(-c3ccc(Cl)cc3)nc3ccccc32)cc1	NPY Y1 blocker 84.2, NPY-Y2 antag 61.2 (no result: INS promoter inh)
O=C(NC(=S)Nc1ccccc1F)c1ccc(Br)o1	none (no result: NPY-Y2 antag)
CCCCCn1c(=N)n(CC(O)COc2ccccc2OC)c2ccccc21 (configuration not stated)	NPY Y1 blocker 25, NPY-Y2 antag 35 (no result: INS promoter inh)
COCCN1C(=O)c2cc(C(=O)Nc3ccc(OC)c(OC)c3)ccc2C1Nc1ccc(OC)c(OC)c1 (configuration not stated)	none (no result: NPY-Y2 antag)
COc1ccc(-c2c3c(=O)n(C)c(=O)n(C)c3cn2Cc2cccnc2)cc1	INS promoter inh 73.3
O=C(NC1CCCCCCC1)C1c2ccccc2C(=O)N1Cc1ccco1 (configuration not stated)	none
Cc1ccc(C(=O)CSc2cc(C)nc(SCC(=O)c3ccccc3)n2)cc1	none
COC(=O)c1ccc(C(C(=O)NC2CCCCC2)N(CCc2ccccc2)C(=O)Cc2cccs2)cc1 (configuration not stated)	none
COc1ccc(C(C)(C)C)cc1NC(=O)c1cc(S(=O)(=O)N(C)C)ccc1N1CCCC1	NPY Y1 blocker 24.6, NPY-Y2 antag 21.9 (no result: INS promoter inh)
CCc1cccc(NC(=O)c2cc(S(=O)(=O)N(C)C)ccc2N2CCCC2)c1	none (no result: NPY-Y2 antag, INS promoter inh)
Fc1ccc(C(c2nnnn2C2CCCC2)N(Cc2ccco2)CC2CCCO2)cc1 (configuration not stated)	NPY Y1 blocker 32, NPY-Y2 antag 43
COc1ccc(NC(=O)N2CCCCC2)cc1	INS promoter inh 80
O=C(NC1CCCCC1)C(c1ccc(F)cc1)N(Cc1ccco1)C(=O)CN1C(=O)c2ccccc2S1(=O)=O (configuration not stated)	none (no result: INS promoter inh, Ins promoter up)
Cc1ccc2nc(N3C(=O)C(O)=C(C(=O)c4ccco4)C3c3cccs3)sc2c1 (configuration not stated)	NPY Y1 blocker 36.8, NPY-Y2 antag 19.0
COC(=O)C(Cc1ccc(O)cc1)NC(=O)C12CC3CC(CC(C3)C1)C2 (configuration not stated)	NPY1 pot ag 50.8, NPY-Y2 PAM-ag 63.1 (no result: NPY-Y2 antag)
CC(=O)ON1C(C)(C)Cc2noc(N)c2C1(C)C	NPY1 pot ag 56, NPY-Y2 PAM-ag 55
N#C/C(=C\c1ccco1)c1nc2ccccc2s1	none (no result: INS promoter inh)
Cc1c(C(=O)N/N=C/c2ccncc2)no[n+]1[O-]	none (no result: NPY-Y2 antag, INS promoter inh)
Cc1ccc(-n2c(SCC(=O)NCCN3C(=O)CSC3=O)nnc2-c2ccccc2)cc1	none
CCOC(=O)C1(Cc2cccc(F)c2)CCN(CC(O)CO)CC1 (configuration not stated)	none (no result: NPY Y1 blocker, NPY-Y2 antag, INS promoter inh)
Cn1c(C(=O)NCc2ccccn2)cc2c(=O)n(C)c3ccccc3c21	NPY1 pot ag 37.0, NPY-Y2 PAM-ag 42.2 (no result: INS promoter inh)
CCCCn1c(=N)n(CC(O)COc2cccc(C)c2)c2ccccc21 (configuration not stated)	NPY Y1 blocker 31, NPY-Y2 antag 54, Ins promoter up inconclusive
CCN1CCN(CC(=O)Nc2c(C(=O)OC)[nH]c3cccc(Cl)c23)CC1	INS promoter inh 78.6
C=C(C)c1cccc(C(C)(C)NC(=O)N2CCC(C(N)=O)CC2)c1	none (no result: NPY-Y2 antag)
COc1ccc(C(=O)NN2CC(O)=C(c3nc4ccccc4n3C)C2=N)cc1OC	none
COc1ccc(-c2cc(C(F)(F)F)nc(N3CCCCCC3)n2)cc1	none
Cc1ccccc1OCC(=O)N(CC(C)C)c1c(N)n(CC(C)C)c(=O)[nH]c1=O	none (no result: NPY Y1 blocker, NPY-Y2 antag, INS promoter inh)
Cc1ccc(N2CCN(S(=O)(=O)N3CCCCC3)CC2)cc1Cl	INS promoter inh 70.3
CCc1nnc(NC(=O)c2ccc(Cl)c(S(=O)(=O)N3CCc4ccccc43)c2)s1	none (no result: INS promoter inh)
CCn1ncc(Br)c1C(=O)Nc1ccc(F)cc1F	none
CC(C)[C@H](NC(=O)Nc1ccccc1F)C(=O)O	none
CCN1C(=O)[C@H]2[C@H]3[C@H](O)[C@H](O)C/C(=N\OC[C@@H](C)[C@H](OCc4ccccc4)C(C)C)[C@@H]3CC[C@H]2C1=O	none
Oc1cccc(NC(=S)Nc2cccnc2)c1	NPY1 pot ag 62, NPY-Y2 PAM-ag 60
CCOc1ccc(NCc2cc3c(C(C)(C)C)nn(-c4ccccc4)c3[nH]c2=O)cc1	NPY1 pot ag 56.0, NPY-Y2 PAM-ag 35.2 (no result: INS promoter inh, Ins promoter up)
O=c1o[nH]c(-c2ccccc2)c1C1=NCCCCC1	none (no result: INS promoter inh, Ins promoter up)
CC(C)(CNS(=O)(=O)c1ccc(Cl)cc1)N1CCCCC1	Ins promoter up 3.62
CC1=C/C(=N\OS(=O)(=O)c2ccccc2)C(C)=CC1=O	NPY1 pot ag 54, NPY-Y2 PAM-ag 57, Ins promoter up inconclusive
CCOc1ccc(/C=N/Nc2ccc(C(F)(F)F)cc2[N+](=O)[O-])cc1O	INS promoter inh 71.4
Cc1cc(C)nc(NC(=O)CSc2nc3ccccc3s2)n1	none (no result: Ins promoter up)
CC(=O)Nc1nc(-c2ccc(Br)s2)cs1	Ins promoter up 5
O=C(NN1CCOCC1)c1cc(S(=O)(=O)Nc2cccc(C(F)(F)F)c2)ccc1Cl	none (no result: INS promoter inh)
Cc1cc(C)cc(COn2ccnc2)c1	INS promoter inh 67.9
O=C(NCc1ccc2c(c1)OCO2)c1ccc2c(c1)OCO2	none (no result: NPY Y1 blocker, NPY-Y2 antag, INS promoter inh)
CCOc1ccc(CN(C(=O)c2oc3cc(C)ccc3c2C)C2CCS(=O)(=O)C2)cc1 (configuration not stated)	INS promoter inh 65.6
COC(=O)c1c[nH]n2c(=O)c(Cc3ccc(F)cc3Cl)c(C)nc12	Ins promoter up 3.42 (no result: INS promoter inh)
O=C(Cn1cnc2ccccc2c1=O)Nc1ccccc1N1CCOCC1	none (no result: NPY-Y2 antag, INS promoter inh)
COc1ccc(S(=O)(=O)N2CCOCC2)cc1NC(=O)CN1CCC(Cc2ccccc2)CC1	NPY Y1 blocker 40, NPY-Y2 antag 32
CCc1ccc2c(c1)C(c1ccc([N+](=O)[O-])cc1)=NNC(c1ccc(Br)cc1)=N2	none
CN(C)CCCN(CCCNC(=O)/C=N/O)Cc1ccccc1	none (no result: INS promoter inh)
CN(C)c1ccc(/C=N/NC(=O)CN(c2ccccc2Cl)S(C)(=O)=O)cc1Br	Ins promoter up 3.57
O=C(NC1CC1)c1cc(-c2ccccn2)nc2ccccc12	none
CCCc1cc(=O)oc2cc(OCC(=O)N3CCc4ccccc43)ccc12	none
C[C@@H]1C=C(C(=O)NCc2ccccc2)O[C@H](OCc2ccc(CO)cc2)C1	none (no result: NPY-Y2 antag, INS promoter inh)
O=C(Nc1cccc(Cl)c1)/C(=C\c1cccnc1)NC(=O)c1ccco1	INS promoter inh 66.7 (no result: NPY-Y2 antag)
CCC(C)(C)NC(=O)C(c1ccc(C)cc1)N(Cc1ccco1)C(=O)Cn1nnc2ccccc21 (configuration not stated)	NPY Y1 blocker 24.6, NPY-Y2 antag 60.6
CC(=O)N1CCN2C(=O)C1CCCC(=O)c1cc(C)ccc12 (configuration not stated)	none
COc1cc(N2CCCC2)c(OC)cc1/C=c1/sc2nc3ccccc3n2c1=O	Ins promoter up 16.8 (no result: INS promoter inh)
O=C(C1CCN(Cc2ccc(F)cc2)CC1)N(CCc1ccccc1)Cc1ccccc1	NPY Y1 blocker 21.3, NPY-Y2 antag 23.6
